The subject of assay [1] is HCT-116. Kind of assay: Survival of human HCT116 cells after 48 hrs by MTS reduction assay. The settings on record: Homo sapiens, HCT-116, 48 h. The class given is functional, cell-based. The essentials:
(§1)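 Viability read by MTS reduction. IC50 taken from dose-response curves, triplicate measurements. HCT116 grown in McCoy's 5A with 10% FCS. MDA-MB-231 grown in DMEM with 10% FCS and seeded at 7500 cells/well.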
(In general: Formazan colour is commonly taken as a measure of viable cells.)

Assay [2] concerns SH-SY5Y. Kind of assay: Survival of human SH-SY5Y cells after 24 hrs by MTS reduction assay. The class given is functional, cell-based.
Assay [3] deals with SH-SY5Y. Kind of assay: Death of human SH-SY5Y cells at 25 uM after 48 hrs by LDH release assay. The class given is functional. The essentials:
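SH-SY5Y human neuroblastoma cells were grown in DMEM with 2 mM L-glutamine, antibiotics and 10% FCS at 37 °C under 5% CO2. […] Lactate dehydrogenase release was measured 48 h after addition and expressed as percent cell death.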

Assay [4] has as its system A549. The assay is described as follows: Survival of human A549 cells after 48 hrs by MTS reduction assay. The assay is classed as functional, cell-based. The following applies: Homo sapiens, A549, 48 h.
The subject of assay [5] is SH-SY5Y. The assay is described as follows: Death of human SH-SY5Y cells in absence of 20 uM Q-VD-OPh by MTS reduction assay. The class given is functional, cell-based. The settings on record: read-out: IC50.
In assay [6] the test system is SH-SY5Y. The assay is described as follows: Survival of human SH-SY5Y cells at 25 uM by MTS reduction assay. The following applies: for viability at 25 µM: Homo sapiens, SH-SY5Y, read-out: Survival. The assay is classed as functional, cell-based. The essentials:
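Viability was read by MTS reduction and expressed as percent of untreated cells, as the average ± SE of three independent measurements, representative of two independent experiments.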

The subject of assay [7] is PC-3. Kind of assay: Survival of human PC3 cells after 48 hrs by MTS reduction assay. The settings on record: Homo sapiens, PC-3, 48 h. The assay is classed as functional, cell-based.
Assay [8] has as its system BP8. Kind of assay: Survival of […] AhR -/- BP8 cells after 48 hrs by MTS reduction assay. The assay is classed as functional, cell-based. The following applies: Mus musculus, BP8, 48 h.
For assay [9], the system named is HEK293. The assay is described as follows: Survival of human HEK293 cells after 48 hrs by MTS reduction assay. The class given is functional, cell-based.
Assay [10] concerns the target Cyclin-dependent kinase 5/CDK5 activator 1 (Homo sapiens, UniProt Q00535). The assay is described as follows: (§2) Inhibition of mammalian CDK5/p25. The assay is classed as protein-complex assay. Put shortly:
(§3)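 Recombinant CDK5 and p25, each expressed in E. coli as GST fusions and affinity-purified on glutathione agarose, mixed in equal amounts. Phosphate incorporation onto P81 paper read by scintillation counting, blank subtracted. Activity taken as % of uninhibited. IC50 from dose-response curves.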

For assay [11], the system named is MDA-MB-231. Kind of assay: Survival of human MDA-MB-231 cells after 48 hrs by MTS reduction assay. The class given is functional, cell-based. The following applies: Homo sapiens, MDA-MB-231, 48 h. The essentials: as §1
The test system of assay [12] is Huh-7. Kind of assay: Survival of human Huh7 cells after 48 hrs by MTS reduction assay. The class given is functional, cell-based.
Assay [13] can be described thus: Survival of mouse F1 cells after 48 hrs by MTS reduction assay. The following applies: Mus musculus, F1, 48 h.
Assay [14] has as its system SH-SY5Y. Kind of assay: Survival of human SH-SY5Y cells after 48 hrs by MTS reduction assay. The assay is classed as functional, cell-based.
A short description of assay [15]: Inhibition of starfish CDK1/cyclin B in presence of 15 uM ATP. More on the design: species or system Marthasterias glacialis.
The test system of assay [16] is SH-SY5Y. Kind of assay: Death of human SH-SY5Y cells in presence of 20 uM Q-VD-OPh by MTS reduction assay. The class given is functional, cell-based. The following applies: Homo sapiens, SH-SY5Y.
Assay [17] relates to HT-29. Kind of assay: Survival of human HT29 cells after 48 hrs by MTS reduction assay. The assay is classed as functional, cell-based.
Assay [18] has as its target Cyclin-dependent kinase 5/CDK5 activator 1 (Homo sapiens, UniProt Q00535+Q15078). The description is as §2. The assay is classed as protein-complex assay. The essentials: as §3
The target in assay [19] is Glycogen synthase kinase-3 (Homo sapiens, UniProt P49840+P49841). Kind of assay: Inhibition of porcine brain GSK3alpha/beta. The following applies: Sus scrofa.

Molecules are shown by their SMILES.

Chain of Cyclin-dependent kinase 5/CDK5 activator 1 (Homo sapiens, UniProt Q00535+Q15078) (Q00535 whole entry): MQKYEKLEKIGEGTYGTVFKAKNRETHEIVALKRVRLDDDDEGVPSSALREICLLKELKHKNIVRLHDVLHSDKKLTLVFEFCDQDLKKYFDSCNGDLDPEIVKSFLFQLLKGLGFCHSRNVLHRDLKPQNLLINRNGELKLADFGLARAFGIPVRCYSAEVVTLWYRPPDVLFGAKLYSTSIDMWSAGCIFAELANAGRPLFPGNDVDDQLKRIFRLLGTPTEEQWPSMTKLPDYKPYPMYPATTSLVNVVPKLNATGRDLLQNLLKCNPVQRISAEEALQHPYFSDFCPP
Chain of Cyclin-dependent kinase 5/CDK5 activator 1 (Homo sapiens, UniProt Q00535+Q15078) (Q15078 whole entry): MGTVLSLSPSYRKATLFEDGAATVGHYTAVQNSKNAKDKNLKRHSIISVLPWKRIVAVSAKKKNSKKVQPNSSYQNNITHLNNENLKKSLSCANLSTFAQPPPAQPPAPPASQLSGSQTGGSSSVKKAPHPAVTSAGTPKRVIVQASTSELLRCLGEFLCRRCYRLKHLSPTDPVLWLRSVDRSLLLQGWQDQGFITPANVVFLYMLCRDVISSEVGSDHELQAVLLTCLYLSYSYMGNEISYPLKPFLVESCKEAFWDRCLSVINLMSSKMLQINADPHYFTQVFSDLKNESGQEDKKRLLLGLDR
Chain of Cyclin-dependent kinase 5/CDK5 activator 1 (Homo sapiens, UniProt Q00535) (Q00535 whole entry, the tested form may be a part): as the sequence (Q00535 whole entry) above
Chain of Cyclin-dependent kinase 5/CDK5 activator 1 (Homo sapiens, UniProt Q00535) (Q15078 whole entry, further chain, the tested form may be a part): as the sequence (Q15078 whole entry) above
Chain of Glycogen synthase kinase-3 (P49840 whole entry, looked up): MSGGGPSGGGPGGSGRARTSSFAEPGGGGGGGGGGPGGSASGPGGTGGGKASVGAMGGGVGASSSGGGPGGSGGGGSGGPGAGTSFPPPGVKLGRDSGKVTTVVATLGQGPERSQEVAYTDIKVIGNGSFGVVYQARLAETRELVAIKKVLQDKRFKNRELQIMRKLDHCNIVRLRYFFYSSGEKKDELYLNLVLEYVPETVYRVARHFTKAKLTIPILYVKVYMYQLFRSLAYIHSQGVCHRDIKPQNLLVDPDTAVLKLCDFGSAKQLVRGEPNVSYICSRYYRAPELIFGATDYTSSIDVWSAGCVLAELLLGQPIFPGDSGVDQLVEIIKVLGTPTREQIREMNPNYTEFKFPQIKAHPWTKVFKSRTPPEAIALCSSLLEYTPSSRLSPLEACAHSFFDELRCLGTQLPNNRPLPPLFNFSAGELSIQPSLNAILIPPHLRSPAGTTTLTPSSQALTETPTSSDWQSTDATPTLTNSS
Chain of Glycogen synthase kinase-3 (P49841 whole entry, looked up): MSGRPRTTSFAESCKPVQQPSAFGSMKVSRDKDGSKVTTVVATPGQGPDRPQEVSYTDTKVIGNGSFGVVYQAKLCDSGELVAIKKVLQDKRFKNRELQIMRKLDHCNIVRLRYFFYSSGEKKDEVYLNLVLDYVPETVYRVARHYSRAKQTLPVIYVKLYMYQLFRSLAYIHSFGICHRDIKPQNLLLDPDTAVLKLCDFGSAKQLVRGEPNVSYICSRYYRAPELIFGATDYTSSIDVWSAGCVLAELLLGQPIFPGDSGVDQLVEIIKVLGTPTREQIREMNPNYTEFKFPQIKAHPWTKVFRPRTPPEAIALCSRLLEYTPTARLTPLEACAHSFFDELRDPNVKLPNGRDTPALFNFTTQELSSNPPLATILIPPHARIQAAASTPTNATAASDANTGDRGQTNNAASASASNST

The IC50 is the concentration needed to halve the response being measured. For `CN(C)CCO/N=C1/C(c2c(O)n(C)c3c(Br)cccc23)=Nc2ccccc21.Cl`, the IC50 stood at 15.7 µM in assay [1]; 21 µM in [2] (Homo sapiens, SH-SY5Y, 24 h); 20.8 µM in assay [4]; 11 µM in [5] (sh-sy5y); 25 µM in assay [7]; 19 µM in [8]. For the same compound, the IC50 in assay [9] (Homo sapiens, HEK293, 48 h) was 18.8 µM; in [10] it was above 10 µM; in assay [11], 17.8 µM; in assay [12] (Homo sapiens, Huh-7, 48 h) it was 18 µM; in assay [13], 5.4 µM; in assay [14] (Homo sapiens, SH-SY5Y, 48 h), 9 µM. Also, the IC50 in assay [15] was above 10 µM. In addition, the Activity in assay [3] turned out to be 80%. Further, in assay [6], the Survival came out at 4%.

On to `O=Nc1c(-c2c(O)[nH]c3c(Br)cccc23)[nH]c2ccccc12`, for which the half-inhibitory concentration (IC50) came to 6.2 µM in assay [1]; 8 µM in [2] (Homo sapiens, SH-SY5Y, 24 h); 21.8 µM in assay [4]; 7 µM in assay [16]; 7 µM in assay [5] (Homo sapiens, SH-SY5Y); 19.8 µM in assay [7]. Moreover, the IC50 came to 19.4 µM in assay [8]; 12.3 µM in assay [9] (Homo sapiens, HEK293, 48 h); 21.2 µM in assay [17] (Homo sapiens, HT-29, 48 h); 10.5 µM in [11]; 9 µM in assay [12] (Homo sapiens, Huh-7, 48 h); 8 µM in assay [13]. Further, in assay [14] (Homo sapiens, SH-SY5Y, 48 h), the midpoint of inhibition, the IC50, lay at 7.1 µM. Moreover, the Activity in assay [3] worked out at 94%. Moreover, the viability at 25 µM in assay [6] was 4%.

`Cn1c(O)c(C2=Nc3ccccc3/C2=N\OCCN2CCOCC2)c2cccc(Br)c21` displayed a Survival in assay [6] of 98%. In [18], this compound returned a 50% inhibitory concentration (IC50) above 10 µM.

Take `CN(C)CCO/N=C1/C(c2c(O)n(C)c3c(Br)cccc23)=Nc2ccccc21`: the IC50 in assay [2] (sh-sy5y) was above 25 µM; in [16], above 25 µM; in assay [5] (Homo sapiens, SH-SY5Y) it was 6.4 µM; in [18], above 10 µM; in [14] (sh-sy5y), 5.5 µM. The compound further displayed an Activity in [3] of 33%. The Survival in assay [6] is on record as 49%.

As for `O=Nc1c(-c2c(O)[nH]c3c(Cl)cccc23)[nH]c2ccccc12`, the IC50 was determined as 14 µM in assay [2] (Homo sapiens, SH-SY5Y, 24 h); 11 µM in assay [16]; 10 µM in assay [5] (Homo sapiens, SH-SY5Y); 21 µM in assay [19]; 6 µM in [10]; 12 µM in assay [14] (Homo sapiens, SH-SY5Y, 48 h). The IC50 in assay [15] came to 3.7 µM. The Activity in assay [3] is on record as 92%. For the same compound, the viability at 25 µM in assay [6] came out at 7%.

Take `Oc1[nH]c2c(Br)cccc2c1C1=Nc2ccccc2/C1=N\OCCN1CCCC1`: the IC50 in assay [2] (sh-sy5y) was 3.6 µM; in assay [16], above 25 µM; in assay [5] (Homo sapiens, SH-SY5Y), 2 µM; in [18], above 10 µM; in [14] (sh-sy5y), 2.3 µM. This compound returned an Activity in assay [3] of 14%. The Survival in [6] is reported as 13%.

For `Cl.Oc1[nH]c2c(Br)cccc2c1C1=Nc2ccccc2/C1=N\OCCN1CCCC1`, the IC50 in [1] is 3.8 µM; in assay [2] (Homo sapiens, SH-SY5Y, 24 h), 3.1 µM; in assay [4], 16 µM; in assay [5] (sh-sy5y), 2.8 µM; in assay [7] it was 30 µM; in [8], above 30 µM. In addition, the IC50 in [9] (Homo sapiens, HEK293, 48 h) was above 30 µM; in assay [10], above 10 µM; in [11], above 30 µM; in assay [12] (Homo sapiens, Huh-7, 48 h), 13.6 µM; in assay [13], 3.1 µM; in [14] (Homo sapiens, SH-SY5Y, 48 h) it was 2 µM. For the same compound, the IC50 in assay [15] was above 100 µM. Moreover, the Activity in [3] was determined as 80%. The viability at 25 µM in assay [6] was found to be 12%.

Regarding `Cl.Cl.Oc1[nH]c2c(Br)cccc2c1C1=Nc2ccccc2/C1=N\OCCN1CCNCC1`, the IC50 was found to be 5.1 µM in assay [1]; 6 µM in [2] (Homo sapiens, SH-SY5Y, 24 h); 6 µM in [4]; 6.8 µM in assay [16]; 6.2 µM in [5] (Homo sapiens, SH-SY5Y); 6 µM in assay [7]. Further, the IC50 in assay [8] was 5.4 µM; in [9] (hek293), 1.9 µM; in assay [17] (ht-29), 1.9 µM; in assay [10], above 10 µM; in assay [11], 5.1 µM; in assay [12] (huh-7), 2 µM. Further, the IC50 in assay [13] was 1.4 µM; in assay [14] (Homo sapiens, SH-SY5Y, 48 h), 6 µM; in assay [15] it was above 10 µM. Moreover, the Activity in [3] is 100%. In addition, the viability at 25 µM in assay [6] stood at 3%.

The values above are taken from ChEMBL document CHEMBL1137414, “3'-Substituted 7-halogenoindirubins, a new class of cell death inducing agents” (J Med Chem, 2006).
